System: MS2 coat protein
Experiment: apparent Kd, MS2 coat protein; higher = weaker binding; RNA-MaP array; FMN 200 µM where present
Outline: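 In 100 mM Tris-HCl pH 7.5, 80 mM KCl, 4 mM MgCl2, BSA, DTT, yeast tRNA and Tween-20, SNAP-549-labelled MS2 coat protein was titrated from 0.7 or 1.5 nM, doubling to 3 µM, over designs transcribed by stalled E. coli RNA polymerase on Illumina sequencing-chip clusters. This was done first without ligand, then with ligand held constant. After green signal was normalised to red-channel RNA signal and control-cluster median Fmax, the apparent Kd was taken as the median of filtered per-cluster binding-curve fits.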

[1] = designed as: ON switch for flavin mononucleotide, no ligand
[2] = ligand present: flavin mononucleotide, designed as: ON switch for flavin mononucleotide
[3] = designed as: OFF switch for flavin mononucleotide, no ligand
[4] = ligand present: flavin mononucleotide, designed as: OFF switch for flavin mononucleotide

| Sequence | apparent Kd [1] | apparent Kd [2] | apparent Kd [3] | apparent Kd [4] |
| --- | --- | --- | --- | --- |
| UUCAUCAAUGAAGGAUAUCUAUGUCCAACAUGAGGAUCACCCAUGUUGAGGAUUACCUAUGUGUAGGAGAAGGUCAAUAUAACU | 6.53 nM | 5.93 nM |  |  |
| GCAGUACGCCUGGCAAUUUGCAAGCAGGAUAUCAGGCACCGUGAGACAUGAGGAUCACCCAUGUCUGAGAAGGGCUGGAGUUGC |  |  | 9.68 nM | 18.9 nM |
| GGAGCCGGUACUGAGGAUAUUCAUAUUAAAACAUGAGGAUCACCCAUGUGGGCCAGAAGGCCUUGGGAGAAGGCAGACCAGCUCG | 238 nM | 22.1 nM |  |  |
| ACCGAAUGAACAUGAGGAUCACCCAUGUACAGGAAACUGAAUGAGGAUAUCGAUAGCAAAGCUAUCGAGAAGGCAUGGGUCGGU | 285 nM | 69.7 nM |  |  |
| UUAGAAUUGUUAGGAUAUUAAUUAUUGUAUAGUAUGAUCUACAUGAGGAUCACCCAUGUUAAAUAUAAGAAGGAACGUUAGAUU |  |  | 57.6 nM | 51.3 nM |
| AGAUAACAUGAGGAUCACCCAUGUGAGGAUAUUUACUCAAGAGCUUCGGCUCUCAGGUGAAGAAGGCACAAUGA |  |  | 55.9 nM | 83.4 nM |
| UUGGACGUCGUAGGAUAUGUGGGAUAUUCCUACAUGAGGAUCACCCAUGUUGACAUGGAAGAAGGACAGAAGGACGAUGUCCAU | 31.1 nM | 5.52 nM |  |  |
| UCGUUUAUACAAGGAUAUCAAUUAUAGCUAAAUUCAACAUGAGGAUCACCCAUGUAACUAUGGAGUGAGAAGGUGUAAUGGCUU | 116 nM | 310 nM |  |  |
| CGCAAUAUACAGAAGGAGUUAUUUAGAGGUUUACUAGGAUAUGUUCACAUGAGGAUCACCCAUGUCAUAUGGAGUUUUAUUGCG |  |  | 9.25 nM | 8.33 nM |
| UCGCUGCGAGGAUAUACAUGAGGAUCACCCAUGUACGGGUCCGGGUUUUCGUCCAUUAGUAGAAGGCGCAGUGA |  |  | 156 nM | 60.6 nM |
| AAAAAGUGAGGAUAUACAUGAGGAUCACCCAUGUGAAAGUCGAAAAAAAAGACAAAAAGUAGAAGGCACAAAAA |  |  | 30.7 nM | 32.7 nM |
| CCGAGGCAAAUAAAACAUGAGGAUCACCCAUGUGAGUCUCAUGAGGAUAUGCAGGUCAAAGACUUGCAGAAGGCAUGGCUUCGG | 1190 nM | 146 nM |  |  |
| AAAAUGUCAGGAUAUGCGAAGGCGUCUGAUAGACGAGGCUAGCAGAAGGGACAUGAGGAUCACCCAUGUAAAAA |  |  | 52.6 nM | 152 nM |
| GCAGCAAUCUAAAACAUGAGGAUCACCCAUGUCGAGAGAUAUGAGGAUAUGCAUCGGAUGAAGAUGCAGAAGGCAUUGUGCUGC | 8.66 nM | 6.35 nM |  |  |
| CCGAUGAUAGGACAGGAUAUGACUGUCGUCACAUGAGGAUCACCCAUGUCCCGGCAAUGCCACCGUUAGAAGGGUCCCAUCUCGG | 19.1 nM | 16.3 nM |  |  |
| AACAGGUUCACAUGAGGAUCACCCAUGUUAGCCUAACGUAGGAGAAGGACGGUAGCUGGGCUGACGUAGGAUAUCCUACUGUGA | 9.22 nM | 4.8 nM |  |  |
| GAACUGAAGCAUAGCUUUAGUCGUACAUGAGGAUCACCCAUGUAGGAUAUAGUAGGCAUAGCUUACUAGAAGGAUAGAGUGAUC |  |  | 254 nM | 106 nM |
| GUGCACAUUCGAGGAUAUCGGAGAGGAGUCCUUCGAGAAGGCGAUUCGUGCCGUGUUAUUCUGGACAUGAGGAUCACCCAUGUG | 106 nM | 35.7 nM |  |  |
| CGCUAAGAGAACUAUUCGAGAAGACAUGAGGAUCACCCAUGUAGAAGGACAACGGAAUAAACGUUGUAGGAUAUACACUUAGCG |  |  | 9.36 nM | 8.97 nM |
| UCUUUGUUUGUGAGGAUAUCGAUAAAAUGGAUUGUCGAGAAGGCACAUGAGGAUCACCCAUGUGUGGGACAGCA |  |  | 22.3 nM | 74.9 nM |
| UAUAUAUAGGCAGGAUAUACAUGAAUAUAUAUAAUAUAGUAUGAUGUAACAUGAGGAUCACCCAUGUAGAAGGGCCAAUAUAUA |  |  | 36.2 nM | 83.9 nM |
| CAGCUGAAAGUCAGGAUAUCUAGAGCUGCGGCUCUAGAGAAGGGACAUGAGGAUCACCCAUGUCACUCCAGCUG |  |  | 16.4 nM | 18.3 nM |
| AAUUGAAACGUAGGAUAUCGCACUAAUUUUAAACGAGAAGGACGUACAUGAGGAUCACCCAUGUUAAAUGGUGUAGAUUAGAUG |  |  | 156 nM | 692 nM |
